Assay results published in the EternaBench riboswitch data.

Tested on: MS2 coat protein
Assay: apparent Kd, MS2 coat protein; higher = weaker binding; RNA-MaP array
Procedure, shortened: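 In Tris-HCl pH 7.5 buffer with KCl, MgCl2, BSA, DTT, tRNA and Tween20, with or without input ligand, fluorescently labeled MS2 coat protein at 1.5 nM to 3 μM was incubated at room temperature with designed RNAs. The RNAs had been transcribed on an Illumina sequencing chip from sequenced DNA templates, and incubation ran 0.8–1.5 h at the lowest to 10–20 min at the highest concentrations. Apparent Kd is the median of binding-curve fits for individual clusters. Designs measured on fewer than 10 clusters were excluded.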

[1] = designed as: OFF switch for flavin mononucleotide, no ligand
[2] = ligand present: flavin mononucleotide, designed as: OFF switch for flavin mononucleotide
[3] = designed as: ON switch for flavin mononucleotide, no ligand
[4] = ligand present: flavin mononucleotide, designed as: ON switch for flavin mononucleotide
[5] = designed as: ON switch for theophylline, no ligand
[6] = ligand present: theophylline, designed as: ON switch for theophylline

Sequence	apparent Kd [1] [nM]	apparent Kd [2] [nM]	apparent Kd [3] [nM]	apparent Kd [4] [nM]	further results
ACGUUGCAGCAAGGAUAUUCGAGACUACUAGAAGAAGAAGGUGCCGUGCUCUUCACAUGAGGAUCACCCAUGUGGCGUUAAUUU	9.11	8.35	–	–	–
UACAUGAGGAUCACCCAUGUUAACGCUUAGAUGCAUCGACGUGAGGAUAUCGGGUUAAACCAGCACGAGAAGGCACAUCCAGAU	–	–	34.5	20.2	–
CUUGUAACCUAAGGAUAUGAUUAGGGCAUCACAUGAGGAUCACCCAUGUGGCGUGAUCCGAGCCUUCAGAAGGUAGGGGAGCAU	475	479	–	–	–
GGUGCACAUGAGGAUCACCCAUGUGAGGAUAUGUGAAACGAGCUGAAUGCCAACCAAAACAGAAGGCACAAUGG	18.3	19	–	–	–
GUAUGGAUAUUCUCACGCUACAUGAGGAUCACCCAUGUUCUAAGAAGGCGGCGAGGUAGAGCAUCCGAGGAUAUUAGAACUCAG	21.1	76	–	–	–
CGACUAACGUGAGGAUAUAGUCCGGAAAGACAUUUUCGUCAAGACAUGAGGAUCACCCAUGUCCUCUAGAAGGCACUCGGAACA	–	–	45.1	30.5	–
CGACCGCACGAGAAGGCUAGACAGCGGCGAUCUAGAGGAUAUCGACAUUCAACAUGAGGAUCACCCAUGUGAUUCCAACAAGCU	57.8	69.6	–	–	–
GUGUACAUGAGGAUCACCCAUGUGAGAGCCACAUAGGGCCAGAAGGAUAUCUAUACUACCGCGUCAGAGAAGGUCUGUUGAUUU	–	–	33.2	24.9	–
CGUAACCAAGGAUAUACAUGAGGAUCACCCAUGUAUCGGGUCGGUCUGGGUCCAAUAAGUAGAAGGUGGCUGAU	29.3	39.7	–	–	–
UUGCAGGCAGGAUAUACGGUAUAUAACAUGAGGAUCACCCAUGUUCUUCACGAUCCCUGCGUAGAAGGGCCACAUU	4.96	5.25	–	–	–
GCUUCACAUGAGGAUCACCCAUGUCCGGAUACCAGCUCUCCAGACAGCCCUUGGCAGCCGAGCGCCCGAUUAUAUACCCUAGGAG	–	–	–	–	apparent Kd [5]: 22 nM; apparent Kd [6]: 29.9 nM
UAGCAAUGCGAAGGAUAUGUCGCCCUCCCAAGGACAGAAGGUCGGAACUGUUUACAUGAGGAUCACCCAUGUGGUAAUUAACAA	–	–	21.8	15.6	–
CCAUGAAGAUAGGAUAUAGGUCGAGUUCCCGAACAAGAAGGAUCGACAUGAGGAUCACCCAUGUGCAUCCAUGA	27.1	21.1	–	–	–
UUUAGUCAAUCGGCCGCCACUGACAUGAGGAUCACCCAUGUAGGUAAGGAUCAACCUCGAAAGUACAGGACCGGGAUUCGCCUCU	–	–	–	–	apparent Kd (designed as: OFF switch for tryptophan, no ligand): 53.3 nM; apparent Kd (ligand present: tryptophan, designed as: OFF switch for tryptophan): 84 nM
ACAUGAGGAUCACCCAUGUUCUCAAGUAUAAUAGAUAAAUCAAGAAGGGCUAAUCGACCGAAUAAGCAGGAUAUUGUGAUAUGG	18.3	21.2	–	–	–
UUAGCACAUGAGGAUCACCCAUGUCAGGAUAUACGGAAUGUCCUCUACAGGGCGCGCUGUAGAAGGGACCGGGC	9.53	9.76	–	–	–
GUAAGCAAGCAAGGAUAUGAUAUAAAUUCGAUAUCAGAAGGUGCCUUUCCUAGUCGAAUACAUGAGGAUCACCCAUGUCAGCAA	–	–	25.6	18	–
GCGUGGUAAGGAUAUGUGUACGUCCGGUAGUAUAGCGUACAACAGAAGGUACAUGAGGAUCACCCAUGUGUCCG	7.03	7.94	–	–	–
CCAUGCGUUGAGAAGGUGCUCGGGAAUCCACAUGAGGAUCACCCAUGUUGACUAGUAAGGCAUCGCAAGGAUAUCAGCUAUCUC	28.8	25.3	–	–	–
CUUUACAUAUGUAUGUGGGUUACAUGAGGAUCACCCAUGUGAAGAAGGCUCACCUCAAGCGCAAGAGAGGAUAUUCACGGGUCC	60.8	104	–	–	–
GACACCCAAGGAUAUCAAUGAAUCAACAUGAGGAUCACCCAUGUCGUCACCAGAUUAAACUGAGAAGGAGGAGAAA	11.4	9.75	–	–	–
CCUGGAUCAGAUCUUAAAGGCGGUUCUGAUACCAGUCUUUUCCGAGACCCUUGGCAGCAGAACACAUGAGGAUCACCCAUGUAAA	–	–	–	–	apparent Kd (designed as: OFF switch for theophylline, no ligand): 52.4 nM; apparent Kd (ligand present: theophylline, designed as: OFF switch for theophylline): 46.5 nM
UGCGGACAUGAGGAUCACCCAUGUGCGGAUACCAGCAGCCGGCUCUGCCCUUGGCAGCCGCUACCCUUGCACGUUUAACGAUCCA	–	–	–	–	apparent Kd [5]: 37.8 nM; apparent Kd [6]: 36.7 nM
CAUUCCAAGGCGGAGGAUAUUCGGAUCGCCACAUGAGGAUCACCCAUGUACGAGUAGUCUGCAACGAAGAAGGCCGUACGUCACCA	–	–	10.5	6.57	–
GAACCUAUAGGAUAUACAUGAGGAUCACCCAUGUAGCCAUCUAUUCGUGGGACUAGGUGUAGAAGGAUAGCAAA	12.7	11.8	–	–	–
GAGAGGCGCUAGAAGGCACGCGUUCGGAUUGAGUGAGGAUAUAGUCCUCUGCCACAUGAGGAUCACCCAUGUAGUUUGAUAGAG	–	–	6.28	6.12	–
GCGGGACUGUAGAAGGGUUAUCCUUAAGGUCUGAUCACAUGAGGAUCACCCAUGUAACGGGUGGAACAGGAUAUACCAGAUCGC	42	48.4	–	–	–

Sequence	apparent Kd [1] [nM]	apparent Kd [2] [nM]	apparent Kd [3] [nM]	apparent Kd [4] [nM]	further results
AUGGGUACCACAGGAUAUUAGUAACACAUGAGGAUCACCCAUGUUUUACCGCUUGAAGCUUAGACUAAGAAGGGUGGCUUAGAA	–	–	55.1	23.9	–
CUAAGAGUUACGGCCGCCACUAGUUGGGAUCCGCCCGUAAAAUCACAUGAGGAUCACCCAUGUCCUAGGACCGGGUAAUCGCAUU	–	–	–	–	apparent Kd (designed as: ON switch for tryptophan, no ligand): 265 nM; apparent Kd (ligand present: tryptophan, designed as: ON switch for tryptophan): 142 nM
AUUAAUUCAGGAUAUACAUGAGGAUCACCCAUGUGGCGAAAGAACAUAUAGGAAACAAGUAGAAGGGAAUAGAU	17.9	16.4	–	–	–
CGAGAAUAUACAGGAUAUGGCGGAACCCAUUACAUGAGGAUCACCCAUGUACCAUGGAAAAGAGUCCAGAAGGGUAGAAUCAAA	–	–	8.1	6.19	–
AAAUCUAACGAGAAGGGAGUGGCCGGCCACUUAGCAGACAUGAGGAUCACCCAUGUGAAGAUCACUCAGGAUAUCGAUAAUCCA	–	–	24.9	22.7	–
CCGUAUCGACCAGGAUAUUCAAUAGCGCCACAUGAGGAUCACCCAUGUUUAUAUCUUCAUGGAAGGAAGAAGGGGUACAAGCGG	199	240	–	–	–
UUGGUUGCAUAGAAGGUGAGAUAGGAUCUACAUGAGGAUCACCCAUGUGUUAUCCCAAUUAGAAUCAAGGAUAUAUUGGCUUAU	–	–	19.1	15.7	–
CCGCUCGGGACAUGAGGAUCACCCAUGUUACCUUGCCGUGAGAGAAGGGACACGGCCAGCUCAUGUCAGGAUAUCUCAGCGUAU	–	–	48.3	12.4	–
UGGUUUGUCCAUACAUGAGGAUCACCCAUGUAACACUGGCCCAGAAGGCGAAAAUGGCAGCCAGUCGAGGAUAUGGGCUGUAUG	–	–	59.7	26.6	–
AGCCAAUAAGGAUAUACAUUUAGAGAUCAUCGUACAAAGUAACAUGAGGAUCACCCAUGUAGAAGGUAUGCAGC	10.2	11.3	–	–	–
CGCAGCAUCUAGAAGGGCGAAUCAACAAUACAACUAGUGAACAUGAGGAUCACCCAUGUAAUGACGCAGGAUAUAGUAGCAAAG	–	–	26.5	13.7	–
ACGUUCCUGAGAGGAUAUUCCAACAUGAGGAUCACCCAUGUAGAUGGUCGAUGCUUCCAUUCAGCGAAGAAGGCUCUAAAGGGC	22.3	15.7	–	–	–
UUGAUCUCGUAGAAGGGAGAGAUUGAGGGCUUCUCAGGAUAUACGAAUCCUCUGUGGCUAUGUUACAUGAGGAUCACCCAUGUC	791	355	–	–	–
ACAGCACAUGAGGAUCACCCAUGUCGACAUGUAUUAGGAUAUGAUCCGCGCUAGACACCAUCAGAAGGAAUACCGA	–	–	43	23.7	–
GAUUUGUGAGGAUAUCAUUAGAAACAAGUAUGAGGCGAAAGUGAGAAGGCACAUGAGGAUCACCCAUGUUGGAA	15	15.7	–	–	–
AUGGACCCAAAGAAGGAGAUCUGGACGACCCAUCUAGGAUAUUUGGCGCGCCCAUCCACCUGCACAUGAGGAUCACCCAUGUCG	–	–	11.9	9.55	–
AAAGAAAACGGAGGAUAUAGAAAUCCGAAUCCAAACCCGCCAACAUGAGGAUCACCCAUGUGCUUCUAGAAGGCCGAAUGCUAC	–	–	19.8	17	–
CUAAAUUACGCGUAGGAUAUAUUAAAGACUACAUGAGGAUCACCCAUGUCACUUAAACCACGAGAAUAGAAGGACGUAGAAAGAGA	–	–	8.77	9.06	–
AUUGGAGACUGGUACAUGAGGAUCACCCAUGUUAAUAACAGUAGAAGGCCCGCGGUUAGAAGAUGGGAGGAUAUACACGUGGGU	10.4	17.8	–	–	–
CGUCAACAUGAGGAUCACCCAUGUUUCGAUACCAGUGACCCUCUCCACCCUUGGCAGCGAGCGCCCGCGCCUGAUAAAUCUUCUA	–	–	–	–	apparent Kd [5]: 12.1 nM; apparent Kd [6]: 14.2 nM
AAUUAUACAUGAGGAUCACCCAUGUCAAAUAUUGAUAGCUGGCAGGAUAUGAUAGAGACGGAAACUCAGAAGGGCCCGAUGAAC	–	–	15	12.6	–
UAGAGGACGGGAGGAUAUUCAGGUACAUCAGCCGAAGGCACACAUGAGGAUCACCCAUGUGGGUCGAAGAAGGCCCAGUUGACG	–	–	5.37	4.67	–
CGUCGAUAACCACAUGAGGAUCACCCAUGUAAUGUGGUGUGGAGAAGGUCGUGCUAGUUCUAUACGAAGGAUAUCCACGAAUCU	124	98.3	–	–	–
UUUAUAAUCGUAAGGAUAUCCGCGUUAGUCCACCCGGAGAAGGUACAUGAGGAUCACCCAUGUGAACUAUGGGU	24.4	28.5	–	–	–
AUUCAAAUAACAGGAUAUGACAUAAACUACGAAUCAGAAGGGUUACAUAAAUCAACAUGAGGAUCACCCAUGUAUACUCCACAA	–	–	17.5	11.7	–
ACACCUAUAGUGAGGAUAUAGAUCGAAACAAUCGACAAGAAGGCACAUGAGGAUCACCCAUGUAAGGCGCAAAU	6.55	5.97	–	–	–
AGACCAUCCUUAGGAUAUGGCUAUCUUAUCAAGCCAGAAGGAAGGGCCUCAUCUAACAUGAGGAUCACCCAUGUGCGCAAGUUU	81.3	51.9	–	–	–
